Source: PubChem BioAssay
Only some compounds are listed: those with a hit (about 1.7% of all), similar ones and a draw of the others.
LMPTP inh: blocks human LMPTP phosphatase | inhibition, % at 20 µM | recombinant LMPTP-A, OMFP fluorogenic substrate, fluorescence intensity | 360,000 compounds, 0.22% hits | P24666 | AID 651560;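 active = compounds that cut the enzyme signal by at least half of the control window in the single-dose screen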;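 also: plate controls were DMSO wells with enzyme plus substrate for no effect and substrate without enzyme for full effect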
Target sequence (P24666 whole entry, looked up): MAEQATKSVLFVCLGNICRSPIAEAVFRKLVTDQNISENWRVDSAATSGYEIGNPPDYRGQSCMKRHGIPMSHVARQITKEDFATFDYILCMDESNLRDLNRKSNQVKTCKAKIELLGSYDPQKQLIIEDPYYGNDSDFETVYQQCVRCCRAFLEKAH
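Material: LMPTP-A; amount: 0.625 nM enzyme; doses: single 20 µM dose; times: reaction 50 min, room temperature, dark; technique: fluorescence intensity of OMFP turnover product; benchmarks: no-enzyme and uninhibited controls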
DNMT1 inh: inhibitors of human DNMT1 | inhibition (reported as % activation of signal), % at 10 µM | P26358 | 360,000 compounds, 0.83% hits | DNMT1 molecular beacon, Hinp1I cleavage, fluorescence; in the data active = inhibition above about 50%
STEP inh: blocks human striatal-enriched tyrosine phosphatase | recombinant STEP, OMFP fluorogenic substrate, fluorescence | inhibition, % at 20 µM | P54829 | AID 588621 | 360,000 compounds, 0.25% hits;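 active = inhibition at 20 µM, scaled per plate between control wells, above about 37%, limit read from the data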;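 also: 0% = DMSO with enzyme and substrate and 100% = substrate only without enzyme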
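Material: STEP (striatal-enriched tyrosine phosphatase) enzyme, cell-free | Medium: 50 mM Bis-Tris pH 6.0 with 2.5 mM DTT and 0.005% Tween 20 | Read-out: Percent inhibition scaled to no-enzyme and uninhibited-enzyme controls, plate-pattern corrected | Signal: Fluorescence read at 480 nm ex / 540 nm em | Times: 20 min reaction, room temperature, in the dark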
Scp1 inh: blocks human Scp-1 phosphatase activity. Q9GZU7. Recombinant Scp1, phosphopeptide, malachite green phosphate absorbance. inhibition, % at 20 µM. 340,000 compounds, 0.88% hits. AID 493091;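 active = inhibition above about 50% at 20 µM, limit read from the data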;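 also: plate controls were DMSO wells with enzyme for no effect and wells lacking enzyme for full effect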
Target sequence (Q9GZU7 76-261 limits assumed): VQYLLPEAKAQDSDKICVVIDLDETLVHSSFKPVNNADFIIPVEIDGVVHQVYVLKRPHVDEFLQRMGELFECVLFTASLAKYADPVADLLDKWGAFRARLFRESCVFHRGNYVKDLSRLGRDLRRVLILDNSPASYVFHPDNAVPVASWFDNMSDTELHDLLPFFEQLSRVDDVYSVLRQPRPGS
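System: truncated SCP-1 phosphatase (76-261aa); medium: Tris acetate buffer pH 5.5 with MgCl2 and Tween-20; incubation: 45 min room-temperature reaction, 5 min colour, 30 min stabiliser; compound: single 20 µM dose, 1% DMSO; reagent: Phosphorylated 17-residue peptide substrate; read-out: % inhibition at 20 µM; technique: colorimetric free-phosphate detection, absorbance 630 nm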
SUMO1-SIM PPI: SUMO1-SIM interaction modulation; P63165; SUMO1 binding to a labelled peptide, TR-FRET, 1 h; inhibition, % at 20 µM; 360,000 compounds, 0.33% hits; in the data active = inhibition above about 37%
Target sequence (P63165 whole entry, looked up): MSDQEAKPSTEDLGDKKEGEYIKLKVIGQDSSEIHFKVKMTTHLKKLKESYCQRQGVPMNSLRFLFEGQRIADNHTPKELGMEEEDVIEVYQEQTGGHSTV
Scp1 confirm: confirmation of human Scp-1 phosphatase inhibitors; 2,500 compounds, 61% hits; inhibition, % at 20 µM; recombinant SCP-1 catalytic domain, phosphate release, malachite green absorbance; shares compounds with Scp1 inh;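 also: plate controls were DMSO with enzyme for no effect and buffer wells lacking enzyme for full effect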
Scp-1 MG ctr: counter-screen for Scp-1 inhibitors: colorimetric interference; shares compounds with Scp1 inh; Colorimetric interference counterscreen, malachite green absorbance 630 nm; apparent inhibition (interference), % at 20 µM; 2,500 tested, under 10 active;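 also: compounds added after enzyme reaction finished so only phosphate colour detection is probed; plate controls were DMSO wells with completed Scp-1 reaction for no effect and substrate wells lacking enzyme for full effect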
Scp-1 Tm shift: binds human Scp-1, shifting its melting temperature; shares compounds with Scp1 inh; 1,500 compounds, 25% hits; thermal shift relative to vanadate control, % at 40 µM; Recombinant SCP1, Sypro Orange thermal shift Tm; AID 540329;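 active = substances whose mean melting-temperature shift, as a percentage of the reference inhibitor's shift, reaches about 5.3%, limit read from the data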;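 also: 0% = Tm of DMSO wells and 100% = Tm with sodium orthovanadate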
An asterisk follows results filed as active; nt = no result given.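 The calls were made as follows, unless noted: active = inhibition of at least 30% at 20 µM; inactive = the rest.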

SMILES | LMPTP inh | DNMT1 inh | STEP inh | Scp1 inh | SUMO1-SIM PPI | Scp1 confirm | Scp-1 MG ctr | others
CC(C)c1ccc(CC(=O)N2CCC2(C)C(=O)Nc2ccc3c(c2)OCCO3)cc1 (centres undefined) | 0.2 | -0.1 | 2.1 | nt | 2.2 | nt | nt
O=C(O)c1cccc(NC(=O)c2cn(-c3ccccc3)nc2-c2cc3ccccc3o2)c1 | 56.4* | -5.9 | 7.0 | 58.1* | 14.0 | 80.1* | -12.6 | Scp-1 Tm shift=4.2
CCOc1ccc(OCCC(=O)N(CCC(C)C)c2c(N)n(Cc3ccccc3)c(=O)[nH]c2=O)cc1 | -0.6 | 2.3 | -3.9 | 3.7 | 0.1 | nt | nt
Cc1ccc(C(=O)NCCCNC(=O)COc2ccccc2Cl)cn1 | -1.3 | -0.5 | -1.4 | 57.9* | -4.6 | -4.6 | -8.7
CSCCC(N=CC1=C(O)CC(C)(C)CC1=O)C(=O)O (centres undefined) | 0.5 | -6.2 | -3.6 | 73.0* | -3.3 | 6.4 | 6.9
O=C(COc1ccccc1[N+](=O)[O-])Nc1cccc(S(=O)(=O)NC2=NCCCCC2)c1 | 1.0 | 6.8 | -1.4 | 62.0* | -8.1 | 73.6* | -10.1 | Scp-1 Tm shift=4.0
N#Cc1ccccc1N1CCN(C(=O)c2ccc(NC(=O)c3ccc(Br)o3)cc2)CC1 | 11.8 | 0.7 | 0.8 | 60.4* | 10.6 | 73.0* | -4.3 | Scp-1 Tm shift=-1.1
Cc1ccc(NC(=O)C2(C)CCN2C(=O)Cc2ccccc2Cl)cc1C (centres undefined) | 1.8 | 5.4 | -2.2 | nt | -2.7 | nt | nt
Cc1ccccc1-c1ccc(=O)n(CC(=O)Nc2ccc(S(=O)(=O)N(C)C)cc2)n1 | 0.6 | -1.9 | -1.1 | -8.4 | 1.9 | nt | nt
O/N=C1/CCc2cccc3cccc1c23 | -1.3 | -7.2 | 2.9 | 0.2 | -10.4 | nt | nt
COC(=O)c1nnn(-c2nonc2N)c1CSc1nnc(C)s1 | -1.1 | -2.0 | -2.1 | 50.9* | 0.0 | 5.4 | -1.0
CC(=O)NCCNc1nc(NCc2ccccc2)nc2ccsc12 | 28.6 | 1.4 | -3.9 | nt | 2.8 | nt | nt
CC(=O)OCC1=C(C(=O)O)N2C(=O)C(NC(=O)C(C)Cn3nc(C)c(Cl)c3C)C2SC1 (centres undefined) | 0.6 | 23.7 | 1.3 | 52.9* | 3.1 | 67.2* | -4.6 | Scp-1 Tm shift=-0.6
COc1cccc(NC(=O)CSCc2cc(=O)n3nc(C4CC4)sc3n2)c1 | -1.6 | 2.0 | -1.9 | -3.8 | -1.9 | -16.9 | -15.1
CSc1ccc(/C=C(/NC(=O)c2ccc(C)cc2)C(=O)Nc2cccc(F)c2)cc1 | -2.0 | 38.5 | -2.7 | -4.4 | 0.9 | nt | nt
O=C(Nc1ccc(NC(=O)c2cccc([N+](=O)[O-])c2)cc1)c1cccc([N+](=O)[O-])c1 | -0.1 | 3.8 | -4.2 | 6.4 | -20.5 | nt | nt
Cc1ccc(N=C2NC(=O)S/C2=C\c2ccco2)cc1 | 62.8* | 3.8 | 34.6 | 97.4* | -3.2 | 56.9* | -13.1 | Scp-1 Tm shift=3.8
O=C(NN1CCOCC1)c1c(-c2ccccc2)sc2ccccc12 | -1.6 | 8.8 | -0.7 | -3.0 | 4.6 | nt | nt
COc1ccc2[nH]c(=O)c(-c3noc(-c4ccccc4)n3)cc2c1 | 22.3 | 5.9 | 39.3 | 82.0* | 65.1* | 60.1* | -8.7 | Scp-1 Tm shift=-34.8
CC(=O)CSc1nsc(SCC(C)=O)c1C#N | 16.5 | -9.7 | 1.4 | 5.2 | 24.0 | nt | nt
CCN(CC)c1nc(N)c(C#N)c(CC#N)c1C#N | -0.1 | -1.6 | -0.7 | -5.2 | 5.2 | nt | nt
CCN(CC)S(=O)(=O)c1ccc(O)c(C(=O)OCC(=O)N2CCCC2)c1 | -1.1 | 4.2 | 4.6 | 52.7* | 2.5 | -7.5 | -11.2
CCOc1ccc(CN(C)C(=O)[C@H](C)NC(=O)c2ccco2)cc1OC | -1.8 | 1.9 | -0.4 | -5.5 | 1.8 | nt | nt
CCCN(CCC)C(=O)C(c1ccccc1)C1(O)CCCCC1 (centres undefined) | -3.1 | -1.2 | 2.1 | 0.5 | 0.0 | nt | nt
CCNC(=O)C1(C)CCN1CCC(=O)c1ccc(C)cc1 (centres undefined) | -2.0 | 5.1 | 2.6 | nt | -4.9 | nt | nt
SMILES | LMPTP inh | DNMT1 inh | STEP inh | Scp1 inh | SUMO1-SIM PPI | Scp1 confirm | Scp-1 MG ctr | others
C=CCN(CC=C)Cc1cc(=O)oc2ccc3ccccc3c12 | 3.6 | 1.2 | 3.0 | nt | -9.8 | nt | nt
CC(=O)Nc1ccc(-c2nnc(SCC(=O)n3c4c(c5ccccc53)CCCC4)n2C)cc1 | -0.4 | 1.2 | 4.5 | 84.1* | -0.3 | 7.5 | 3.1
Cc1[nH]n(C(N)=S)c(=O)c1N=Nc1cccc([N+](=O)[O-])c1C | -1.1 | -11.5 | 3.0 | -3.5 | -28.6 | nt | nt
COC(=O)c1ccccc1NC(=O)c1cc[n+](C)cc1 | -2.2 | 0.3 | -3.3 | 51.0* | -34.4 | -11.5 | -21.9
Brc1ccc(CSc2ncn[nH]2)cc1 | -0.3 | 0.2 | 6.1 | 50.8* | -1.1 | 12.0 | -3.0
Cn1ccc2c(N3CCCCC3)cc3c(c21)C1CCC3O1 (centres undefined) | 0.2 | 3.3 | 2.3 | nt | -0.9 | nt | nt
CCc1nc2ccc(C(=O)NCCc3c[nH]c4ccccc34)cn2c1N(C=O)CCC(C)C | 2.1 | -0.8 | -1.4 | nt | 4.0 | nt | nt
COc1cc(NC(=O)CNC(=O)Cn2cnc3sc(C)c(C)c3c2=O)cc(OC)c1OC | -0.8 | -0.8 | -1.7 | nt | 2.0 | nt | nt
CC1(C(=O)NS(=O)(=O)Cc2cccc(Cl)c2)CCN1C(=O)c1cccc(F)c1 (centres undefined) | -2.5 | 11.1 | -3.7 | nt | 7.0 | nt | nt
CN(C)c1ccc(-c2ccnc3c2CC(C)(C(=O)NCCC(F)(F)F)O3)cc1 (centres undefined) | 1.2 | 4.2 | 0.3 | nt | 1.6 | nt | nt
Cc1ccc(-n2c(=O)c3cc4c(=O)n(-c5ccc(C)c(C)c5)c(=O)c4c(C(=O)c4ccc(C(=O)O)cc4)c3c2=O)cc1C | 83.2* | 34.0 | 96.6* | 90.9* | 89.8* | 74.6* | -10.9 | Scp-1 Tm shift=10.4*
O=C(CN(C(=O)c1csnn1)c1ccc(Cl)cc1)NCc1ccc2c(c1)OCO2 | 0.9 | 2.4 | 1.8 | 1.8 | 4.9 | nt | nt
Cc1ccc(NC(=S)NC(=O)CC2CC(C)(C)OC2=O)cc1 (centres undefined) | 0.1 | 1.6 | -3.3 | -8.6 | 0.0 | nt | nt
COC(=O)c1ccc(CNC(=O)/C=C/[C@H]2O[C@@H](n3cc(C)c(=O)[nH]c3=O)C[C@@H]2O)cc1 | -1.8 | -3.7 | -2.1 | nt | 2.2 | nt | nt
Cc1ccnc(NC(=O)CCC(=O)N(CC(=O)NCCc2ccccc2)c2ccc(F)cc2)c1 | 0.7 | 1.9 | 3.3 | -2.8 | 5.2 | nt | nt
